From the EternaBench riboswitch data

Test system: MS2 coat protein
Assay: apparent Kd, MS2 coat protein; higher = weaker binding; RNA-MaP array; FMN 200 µM where present
Procedure, shortened: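 Designs on Illumina sequencing-chip clusters, transcribed by stalled E. coli RNA polymerase, were exposed to SNAP-549-labelled MS2 coat protein in doubling steps from 0.7 or 1.5 nM up to 3 µM, without and then with constant ligand. The buffer held 100 mM Tris-HCl pH 7.5, 80 mM KCl, 4 mM MgCl2, BSA, DTT, yeast tRNA and Tween-20. Apparent Kd values are medians of filtered per-cluster binding-curve fits to green signal normalised to red-channel RNA signal and control-cluster median Fmax.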

[1] = designed as: ON switch for flavin mononucleotide, no ligand
[2] = ligand present: flavin mononucleotide, designed as: ON switch for flavin mononucleotide
[3] = designed as: OFF switch for flavin mononucleotide, no ligand
[4] = ligand present: flavin mononucleotide, designed as: OFF switch for flavin mononucleotide

Sequence | apparent Kd [1] [nM] | apparent Kd [2] [nM] | apparent Kd [3] [nM] | apparent Kd [4] [nM]
UGGUACAUGGGAGGAUAUGGGAAGAUACAUGAGGAUCACCCAUGUUUAAGAAUGCCGAGAGGCAACUAGAAGGCCCAUGUACCU | 1090 | 45.8 |  | 
AUUAUUUAUAGUUAUUGGUAAUUGACAGAAGGUGAAAGUGUCACAUGAGGAUCACCCAUGUUCUUCAAGGAUAUGUUGGUAUAC | 88.3 | 14 |  | 
ACCAAUGCAGGAUAUACAUGAGGAUCACCCAUGUAUAACCUACAUAGAUGAUUAUUAUGUAGAAGGGUAUUGGA |  |  | 13.2 | 12.9
CCUGGUUGGUAAGGAUAUCCUACACUGUUCUGACCCGUGCAAGCUACAUGAGGAUCACCCAUGUGGGAGAAGGUGCGUCAACGC |  |  | 12.6 | 11.7
AGAUAACACCAGAAGGACAUGAGGAUCACCCAUGUAGGAUAUGGGCAUCACUCGAGAAAGAAAAGACCAUAUGGACACAUGGUC | 160 | 13.2 |  | 
GUCAGCUCGUGAGGAUAUACAACACUGCUUCGGCAGUGUAUUAAGAUCACAUGAGGAUCACCCAUGUAGAAGGGACGAGCUGAU |  |  | 11.8 | 20.7
GAAGAGACAGGAUAUACAUGAGGAUCACCCAUGUGAGUAUGUUGGAGGCGGAGGAGGUGUAGAAGGGUCAAAGA |  |  | 24.3 | 26.1
GAGAUGUGAGGAUAUCUAGACCGCGAAAGAGCCGCGGUCCGAGAGAAGGCACAUGAGGAUCACCCAUGUGAUGA |  |  | 46.9 | 119
GGUGCCAUGUAGAAGGCAGAUCUGAUUCAGAUCUGAGGAUAUACAUGAGGAUCACCCAUGUGAAGGCACCGCACGAGAGUGCAA |  |  | 8.21 | 24
UAACGCGCAUGCAAGGAUAUGUGCAGAGCUACAUGAGGAUCACCCAUGUGGUUAUGCUAUUGAAAACAGAAGGUGCCCUCGCUCA | 25.8 | 24.3 |  | 
AGUCUGCUAGGAUAUACAUGAGGAUCACCCAUGUCUAUCAAUAGACUAUUAACCUGGUGUAGAAGGAGCUUGUA |  |  | 11.2 | 14.4
UGGUGCGAGCUAUCGCAUGACUGGGAGGAUAUGACAUGAGGAUCACCCAUGUGGGAUCUAAAUUGUCAGAAGGCUCGAUCUGGG |  |  | 346 | 102
GGAUGACAAAGUCAUCCAUAACGAACAUGAGGAUCACCCAUGUAGGAUAUGCUUCUCAAAGAGAAGCAGAAGGACAUGUGCCUU |  |  | 36.7 | 258
UGGAUCAUCGGAGGAUAUCAUGUAGAUACAUGAGGAUCACCCAUGUCGUACGAGAGUACGGAGAUUGAGAAGGCCGAUGAUCCU | 31.6 | 14.8 |  | 
ACGUUUUAUGCAGGAUAUUGACUUAUAUUUAAACAAGAAGGGCAUUACAUGAGGAUCACCCAUGUUAUCAUGGUAUUUAAGUUC |  |  | 40 | 60.4
AUGUUACAUGAGGAUCACCCAUGUGAGGAUAUGUGUACCGGUAAAAAAGUGUCUGGCCACAGAAGGCAUUUGGA |  |  | 29.4 | 33
ACUGGGCGCCAACCCAUGUCUAUGGAGGAUAUUACUGCCGGUAUCUCACAUGAGGAUCACCCAUGUAAGAAGGCCAUAAGCACA |  |  | 34.3 | 176
GCACUUAGAGUUGAACCGUUUCGAACAUGAGGAUCACCCAUGUAGGAUAUGCUAAUAGUAUUGAAGCAGAAGGACAAUAAGUGC |  |  | 6.43 | 6.05
GUAUAUAGUGUGAGGAUAUGCUGGUCCUUGGAUCAGCAGAAGGCACAUGAGGAUCACCCAUGUAGUUUAUUUUG |  |  | 18.4 | 65.7
CAAAACGUCGAGAAGGGCUCAGCGCAAGUGCCAGCAGGAUAUCGACAUGAGGAUCACCCAUGUCGUAUUUCAGGGUAGAUUUCA |  |  | 8.66 | 34.9
GAUUAACAUGAGGAUCACCCAUGUGAGGAUAUGAACUUGCCCACUUUCCCUUUAGAGUUUAGAAGGCGCAUUCU |  |  | 29.8 | 30.6
GCACGGUAUGUAGGAUAUGCAUAGCAUUGCUAUGCAGAAGGACAUGAGGAUCACCCAUGUAUGUAUUCCAUACUAAUCCCGUGG |  |  | 5.38 | 5.72
UCUAGACCGACAGGAUAUCAUGGCUGGAUAUAGUACAUGAGGAUCACCCAUGUCGGCUAGAGCGAUGAGAAGGGUCGGUUGCUC | 414 | 87.3 |  | 
UGGUACUAGGGAGGAUAUGGGAAGAUACAUGAGGAUCACCCAUGUUUAAGAAUGCCGAGAGGCAACUAGAAGGCCCUAGUACCA | 529 | 19.2 |  | 
GGCUCGCAGCUAGGAUAUGGGCGGUCACAUGAGGAUCACCCAUGUCAACAUCAAAACCAGAUUAACCAGAAGGAGCUGCGGGUU | 33.5 | 739 |  | 
AAAAUGUGAGGAUAUCACGGAGCUCCGCGUGACGGAGCUCCUGAGAAGGCACAUGAGGAUCACCCAUGUCCUGU |  |  | 51.3 | 316
GGUGGACAUGAGGAUCACCCAUGUGAGGAUAUCGGCUGGCUACUCGCUGACGGCUGCUCGAGAAGGCGCAUUGU |  |  | 46.3 | 95.6
UGGUACAUGGGAGGAUAUGGGUUGAUAACAUGAGGAUCACCCAUGUUAAAUUUUGCCGAAAGGCACUAGAAGGCCCAUGUACCU | 1130 | 142 |  | 

Sequence | apparent Kd [1] [nM] | apparent Kd [2] [nM] | apparent Kd [3] [nM] | apparent Kd [4] [nM]
AUUGUUAAGUUAGGAUAUAGUAAAAUAAUUUAGUUAGAAGGAGCUCACAUGAGGAUCACCCAUGUAAGAGGAUCACCCAUGUAU |  |  | 25.6 | 20.1
UGUCGGAGCAGAGGAUAUUACAUGAGGAUCACCCAUGUAUGAACCAAUAGCUGGAAACAGCAAUGUAAGAAGGCUGCUCCGAGA |  |  | 13.3 | 196
CUCGUCUGGAAACGGAGCGGCCAACAUGAGGAUCACCCAUGUGAGGAUAUGCCUACUAAAAGUAGGCAGAAGGCGCACUUGGCA |  |  | 23.6 | 34.1
GAAUCGAAAAUACGAGCAUGUACACAGGAUAUCCCGUGACAUGAGGAUCACCCAUGUAACACAUUGGAGAAGGGUGUUCACGUA | 153 | 14.8 |  | 
AAAGCAACAUGAGGAUCACCCAUGUAGGAUAUCGCUAUUGUAAUCAUGAAACAUGAUUACAAUAGCGAGAAGGACAUAUGCUUU |  |  | 6.77 | 9.48
CGUAACUGCAUAGGAUAUUGAUACAUGAGGAUCACCCAUGUUUUUCGGAUUAGAUAUAUACUAAGCAAGAAGGAUGGAGUUACG | 7.83 | 5.26 |  | 
AAAUUCAGAGGAUAUGCGCAUAGAUAAGACUUUGUUUCUUAACAUGAGGAUCACCCAUGUAGAAGGCUGUAAAA |  |  | 19.4 | 19.8
AAACAAGAAGGAUAUACAUUAUCGGAUCUUCCGGCAAUGCCACAUGAGGAUCACCCAUGUAGAAGGUCUAAAUU |  |  | 12.3 | 18.9
AGGGAGUUAGGAUAUGCUGCUCGUCACUUGCGUGAUGAGUAGCAGAAGGAACAUGAGGAUCACCCAUGUAAAAA |  |  | 31.2 | 30.3
GGGCCGAAAGGCCCGCGGGCCCGGCAGGAUAUACAUGAGGAUCACCCAUGUCCGGCGAAAGCCGGGUAGAAGGGCCGGGCCCGC |  |  | 4.98 | 5.29
GUGUACAGAGGAUAUGCACGAGUAGUUACGAAAGUAACUAUACAUGAGGAUCACCCAUGUAGAAGGCUGUACAC |  |  | 13.5 | 16.6
GAGCUUGAUGAGAAGGGUUACAUGAGGAUCACCCAUGUCGACCUUGGCGUAACAGGAUAUCAUCGGGCUCUGUGCGUUGACACA |  |  | 27 | 121
CUGAGGUCAGGAUAUGCAUGGCGGGACUUGCGUCGUGGCGUGGAGAAGGGACAUGAGGAUCACCCAUGUGGAGG |  |  | 117 | 99.8
AAGUUUGUACGAGGAUAUCAGUUGUUUCUAAAUUCAACAUGAGGAUCACCCAUGUAGCAAUGGAGUGAGAAGGCGUGUGGGCAA | 457 | 240 |  | 
GGUACUCAAAGAGUACUGAGUCGAACAUGAGGAUCACCCAUGUAGGAUAUGCGAGUUUUGAAUUUGCAGAAGGACAUUUUUAGC |  |  | 8.88 | 9.59
UUCUUACAUGAGGAUCACCCAUGUCAGGAUAUCUCCUCACUGCGCUUGCGCAGUGAAUAGAGAAGGGACAGGCU |  |  | 51.3 | 43.8
CGCUACUACCAGAAGGACAUGAGGAUCACCCAUGUAGGAUAUGGGUUACACGUUCCUGUGUUAAGUUACUACGCUACGUAUGCG | 419 | 20.2 |  | 
AGAACUGAUAGAGGAUAUGUUUUACAUGAGGAUCACCCAUGUGUACAAGGAUCAAUAUAUUAGUAACAGAAGGCUAUUAGUGAG |  |  | 13.2 | 19.5
CUGCUCGUAGAGAAGGCGUGGGCACAUGAGGAUCACCCAUGUCGCAGUACGAGGAUAUUUGCCGGCCCGCCCAAAAUGGCGCGA | 220 | 96.2 |  | 
AAUUAUUUACAGAAGGAGUAAGAUUAUGUAUUACUAGGAUAUGUUCACAUGAGGAUCACCCAUGUCAAAGUAGGUUUUUUAUGU |  |  | 12.4 | 12.3
UUGAAUCGAAACAUGAGGAUCACCCAUGUGUCGUAGGUAGCAUAGGAUAUGUACAUACUGUUGGGAUAGAAGGAUGAUGAUGCU | 8.62 | 7.47 |  | 
GAGCAGGUAAUAAAGUAGAAAUACAUGAGGAUCACCCAUGUAUAGGAUAUCGUCAGGAAUACUGACGAGAAGGAUACAUCCUGC |  |  | 14.2 | 18.1
UCCUUUAAUACAGGAUAUGUUAUUAUACAGUUGUUUGCUUAUUACUUUAUAACAGAAGGGUAGAACAUGAGGAUCACCCAUGUA | 76 | 50 |  | 
GGACAUGUCGUUUACAUGAGGAUCACCCAUGUCGAUGGACAUGAGGAUAUCGAUACAAAUUGUAUCGAGAAGGCAUGCAUGUCC | 40.8 | 18.5 |  | 
AGGAUUGUGCUAGGAUAUCCAGGUUUGCAGCGAGGAGAAGGAGCACAUGAGGAUCACCCAUGUUCUCAAAGGCCACGGCAAUAU |  |  | 6.98 | 13.4
ACAUGAGGAUCACCCAUGUUGAAUUAGGAUAUUUGACUGCACAUGAGGUUCACCCAUGUUCUACCGAAGAAGGGAUUAAUAAUU | 120 | 118 |  | 
CCGAGUGGCGUACAGGAUAUGUUGCGUGGAACAUGAGGAUCACCCAUGUAUUUGCUCCUGCAUACGCAGAAGGGUGCGUCCUGGG | 52.9 | 17.4 |  | 
